Results from ChEMBL document CHEMBL3627680, “An unprecedented dual antagonist and agonist of human Transglutaminase 2” (Bioorg Med Chem Lett, 2015).
Changes are numbered by the printed parent chain. One block for each molecule: values may come before it. Active and inactive are the calls of the source. The calls are words filed in the database; no cut-off is given here.

Tests used:
[1] = tested on: T1, Protein-glutamine gamma-glutamyltransferase (Homo sapiens), P21980 [R580A]; experiment: Activation of recombinant human TG2 R580A mutant deamidation activity using Cbz-Gln-Gly as substrate at 10 uM preincubated for 30 mins followed by substrate addition by GDH-coupled assay in presence of 3 mM Ca2+/500 uM GMP-PNP
T1 sequence (whole entry): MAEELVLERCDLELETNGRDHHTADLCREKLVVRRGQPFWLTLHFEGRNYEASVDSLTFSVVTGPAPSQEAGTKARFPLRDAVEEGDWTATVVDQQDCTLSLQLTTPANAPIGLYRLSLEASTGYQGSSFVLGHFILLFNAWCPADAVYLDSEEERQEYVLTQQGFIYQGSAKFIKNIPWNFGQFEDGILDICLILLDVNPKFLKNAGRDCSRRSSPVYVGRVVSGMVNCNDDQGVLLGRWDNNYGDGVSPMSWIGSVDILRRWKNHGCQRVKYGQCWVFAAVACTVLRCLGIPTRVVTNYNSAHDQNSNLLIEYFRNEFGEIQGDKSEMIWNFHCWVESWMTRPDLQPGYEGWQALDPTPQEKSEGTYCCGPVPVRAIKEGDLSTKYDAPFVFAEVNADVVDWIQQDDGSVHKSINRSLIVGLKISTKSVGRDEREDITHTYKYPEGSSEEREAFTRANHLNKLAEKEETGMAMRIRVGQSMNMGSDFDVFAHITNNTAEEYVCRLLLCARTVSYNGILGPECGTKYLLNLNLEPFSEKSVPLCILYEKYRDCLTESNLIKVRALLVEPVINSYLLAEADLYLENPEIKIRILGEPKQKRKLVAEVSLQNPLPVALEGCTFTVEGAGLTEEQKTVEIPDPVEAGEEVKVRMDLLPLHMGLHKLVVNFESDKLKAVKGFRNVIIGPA
Method in brief: (§1)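 GDH-coupled deamidation assay comparing wild-type and R580A TG2 at 0.5 μM enzyme and 3 mM Ca2+, with and without GMP-PNP.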

[2] = biological target: T2, Protein-glutamine gamma-glutamyltransferase (Homo sapiens) (UniProt P21980); experiment: Activation of extracellular TG2 transamidating activity in human WI38 cells assessed as incorporation of 5-BP into fibronectin at 10 uM preincubated for 30 mins followed by 5-BP addition measured after 3 hrs by DAPI staining-based confocal fluorescence microscopic analysis; format: cell-based; details: WI-38
T2 sequence (whole entry): T1 sequence (whole entry) with A580R
Method in brief: (§2)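 WI-38 fibroblasts grown to confluence, pre-incubated 30 min with vehicle (1% DMSO) or compound, then incubated with 200 μM 5-(biotinamido)-pentylamine for 3 h. Cells fixed and stained to image 5-BP incorporation into extracellular matrix proteins as a measure of TG2 transamidation. Five images sampled per well.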

[3] = tested on: Protein-glutamine gamma-glutamyltransferase (Homo sapiens), P21980 [UNDEFINED MUTATION]; experiment: Activation of recombinant human TG2 V224 mutant deamidation activity using Cbz-Gln-Gly as substrate preincubated for 30 mins followed by substrate addition by GDH-coupled assay in presence of 0.5 to 0.7 mM Ca2+
[4] = tested on: Protein-glutamine gamma-glutamyltransferase (Homo sapiens), P21980 [UNDEFINED MUTATION]; experiment: Activation of recombinant human TG2 V224 mutant transamidating activity assessed as 5-BP incorporation into immobilized N-N-dimethylcasein at 15 uM preincubated for 30 mins followed by 5-BP addition measured after 1 hr by streptavidin-based microtiter plate assay in presence of 0.6 mM Ca2+/100 uM GMP-PNP
Method in brief: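 Transamidation microtiter assay: 5-BP incorporated into immobilized N,N-dimethylcasein by V224 TG2 at 0.6 mM Ca2+ plus 100 μM GMP-PNP, with incorporated biotin quantified with streptavidin.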

[5] = tested on: Protein-glutamine gamma-glutamyltransferase (Homo sapiens), P21980 [UNDEFINED MUTATION]; experiment: Effect on closed state of recombinant human TG2 V224 mutant at 100 uM after 1 hr by native PAGE analysis
[6] = tested on: Protein-glutamine gamma-glutamyltransferase (Homo sapiens), P21980 [UNDEFINED MUTATION]; experiment: Effect on open state of recombinant human TG2 V224 mutant at 100 uM after 1 hr by native PAGE analysis
[7] = biological target: T2, Protein-glutamine gamma-glutamyltransferase (Homo sapiens); experiment: Inhibition of wild type human TG2 deamidation activity using Cbz-Gln-Gly as substrate preincubated for 30 mins followed by substrate addition by GDH-coupled assay in presence of 5 mM Ca2+
Method in brief: (§3)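 GDH-coupled deamidation with wild-type or truncated (1-466) TG2 at 0.5 μM enzyme and 5 mM Ca2+. Activity normalized to each protein's own maximum.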

[8] = biological target: T2, Protein-glutamine gamma-glutamyltransferase (Homo sapiens); experiment: Inhibition of wild type human TG2 at 15 uM in presence of 5 mM Ca2+; method in brief: as §3
[9] = biological target: T3, Protein-glutamine gamma-glutamyltransferase (Homo sapiens, UniProt P21980); experiment: Non-competitive inhibition of recombinant human TG2 V224 mutant deamidation activity using Cbz-Gln-Gly as substrate preincubated for 30 mins followed by substrate addition by GDH-coupled assay in presence of 5 mM Ca2+
Method in brief: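 V224 TG2 (0.5 μM) deamidation by GDH-coupled assay at 5 mM Ca2+. Rates measured across substrate concentrations at several inhibitor levels. Mode and Ki derived by Michaelis-Menten and Lineweaver-Burk analysis.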
Target sequence in this assay (P21980 2-687 limits assumed): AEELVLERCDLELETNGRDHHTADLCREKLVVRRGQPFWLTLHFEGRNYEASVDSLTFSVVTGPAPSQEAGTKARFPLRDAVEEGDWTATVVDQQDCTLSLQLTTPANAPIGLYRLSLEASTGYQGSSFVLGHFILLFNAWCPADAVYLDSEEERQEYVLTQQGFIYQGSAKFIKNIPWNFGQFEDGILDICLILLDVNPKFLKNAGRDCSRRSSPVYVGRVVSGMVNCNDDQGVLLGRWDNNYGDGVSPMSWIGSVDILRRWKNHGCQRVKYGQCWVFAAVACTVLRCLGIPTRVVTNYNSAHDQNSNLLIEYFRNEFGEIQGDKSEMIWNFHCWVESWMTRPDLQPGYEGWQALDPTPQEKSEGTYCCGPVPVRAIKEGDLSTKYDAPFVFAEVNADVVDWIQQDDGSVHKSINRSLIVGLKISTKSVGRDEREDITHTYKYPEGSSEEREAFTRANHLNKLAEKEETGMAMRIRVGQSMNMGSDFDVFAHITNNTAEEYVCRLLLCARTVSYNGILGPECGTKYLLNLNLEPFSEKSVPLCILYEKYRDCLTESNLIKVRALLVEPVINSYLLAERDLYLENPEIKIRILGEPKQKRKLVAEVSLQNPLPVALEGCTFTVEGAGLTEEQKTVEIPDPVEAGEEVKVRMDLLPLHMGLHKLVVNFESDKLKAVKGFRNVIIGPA

[10] = tested on: T1, Protein-glutamine gamma-glutamyltransferase (Homo sapiens), P21980 [R580A]; experiment: Inhibition of recombinant human TG2 R580A mutant deamidation activity using Cbz-Gln-Gly as substrate at 10 uM preincubated for 30 mins followed by substrate addition by GDH-coupled assay in presence of 3 mM Ca2+; method in brief: as §1
[11] = biological target: T2, Protein-glutamine gamma-glutamyltransferase (Homo sapiens); experiment: Activation of extracellular TG2 transamidating activity in human WI38 cells assessed as incorporation of 5-BP into fibronectin at 1 uM preincubated for 30 mins followed by 5-BP addition measured after 3 hrs by DAPI staining-based confocal fluorescence microscopic analysis; format: cell-based; details: WI-38; method in brief: as §2
[12] = tested on: Protein-glutamine gamma-glutamyltransferase (Homo sapiens), P21980 [UNDEFINED MUTATION]; experiment: Activation of recombinant human TG2 V224 mutant deamidation activity using Cbz-Gln-Gly as substrate at 15 uM preincubated for 30 mins followed by substrate addition by GDH-coupled assay in presence of 0.6 mM Ca2+
[13] = tested on: Protein-glutamine gamma-glutamyltransferase (Homo sapiens), P21980 [UNDEFINED MUTATION]; experiment: Inhibition of human TG2 E396Q/N398S/D400N mutant deamidation activity using Cbz-Gln-Gly as substrate preincubated for 30 mins followed by substrate addition by GDH-coupled assay in presence of 5 mM Ca2+
[14] = biological target: T2, Protein-glutamine gamma-glutamyltransferase (Homo sapiens); experiment: Inhibition of human TG2 truncated (1 to 466 amino acid residues) mutant at 15 uM in presence of 5 mM Ca2+; method in brief: as §3
[15] = tested on: Protein-glutamine gamma-glutamyltransferase (Homo sapiens), P21980 [UNDEFINED MUTATION]; experiment: Inhibition of human TG2 E447Q/E451Q/E452Q/E454Q mutant deamidation activity using Cbz-Gln-Gly as substrate preincubated for 30 mins followed by substrate addition by GDH-coupled assay in presence of 5 mM Ca2+
[16] = tested on: Protein-glutamine gamma-glutamyltransferase (Homo sapiens), P21980 [UNDEFINED MUTATION]; experiment: Effect on open state of recombinant human TG2 V224 mutant at 500 uM after 1 hr by native PAGE analysis in presence of 1 mM MgCl2
[17] = biological target: T3, Protein-glutamine gamma-glutamyltransferase; experiment: Competitive inhibition of recombinant human TG2 V224 mutant deamidation activity using Cbz-Gln-Gly as substrate preincubated for 30 mins followed by substrate addition by Lineweaver-Burk plot analysis in presence of 5 mM Ca2+
Method in brief: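 Deamidation of Cbz-Gln-Gly by the V224 allele of human TG2 (0.5 μM) was read by a GDH-coupled assay at 5 mM Ca2+. Michaelis-Menten data were collected at several inhibitor levels, and Ki was derived from Lineweaver-Burk analysis.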
Target sequence in this assay (P21980 2-687 limits assumed, stated change not applied): as the sequence (P21980 2-687 limits assumed) above

[18] = tested on: Protein-glutamine gamma-glutamyltransferase (Homo sapiens), P21980 [UNDEFINED MUTATION]; experiment: Effect on closed state of recombinant human TG2 V224 mutant at 500 uM after 1 hr by native PAGE analysis in presence of 1 mM MgCl2
[19] = tested on: Protein-glutamine gamma-glutamyltransferase (Homo sapiens), P21980 [UNDEFINED MUTATION]; experiment: Activation of recombinant human TG2 V224 mutant deamidation activity using Cbz-Gln-Gly as substrate at 25 uM preincubated for 30 mins followed by substrate addition by GDH-coupled assay in presence of 0.6 mM Ca2+

Sequence of Protein-glutamine gamma-glutamyltransferase (Homo sapiens), P21980 [UNDEFINED MUTATION] (P21980 whole entry, looked up, stated change not applied, the tested form may be a part): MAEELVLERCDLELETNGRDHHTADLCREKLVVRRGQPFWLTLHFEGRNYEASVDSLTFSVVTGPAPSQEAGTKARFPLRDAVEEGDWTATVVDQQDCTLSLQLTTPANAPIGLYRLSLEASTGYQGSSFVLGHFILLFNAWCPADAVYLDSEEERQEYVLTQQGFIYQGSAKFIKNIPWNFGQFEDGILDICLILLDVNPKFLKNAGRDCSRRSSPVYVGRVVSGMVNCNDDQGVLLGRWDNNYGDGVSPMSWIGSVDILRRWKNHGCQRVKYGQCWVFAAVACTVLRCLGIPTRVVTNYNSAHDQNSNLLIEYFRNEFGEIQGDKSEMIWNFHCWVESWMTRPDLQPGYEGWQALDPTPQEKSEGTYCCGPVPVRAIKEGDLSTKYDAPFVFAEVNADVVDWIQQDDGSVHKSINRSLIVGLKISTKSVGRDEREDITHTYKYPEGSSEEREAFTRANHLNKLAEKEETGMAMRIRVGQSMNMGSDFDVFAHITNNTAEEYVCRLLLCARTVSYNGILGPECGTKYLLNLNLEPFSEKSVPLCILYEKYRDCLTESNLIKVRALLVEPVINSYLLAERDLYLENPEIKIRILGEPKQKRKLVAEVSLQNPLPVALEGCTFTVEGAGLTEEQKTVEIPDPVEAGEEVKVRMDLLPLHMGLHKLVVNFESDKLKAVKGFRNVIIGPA

Structure (SMILES): O=C1Nc2ccccc2/C1=C\C(=O)c1cccnc1
- Ki [9]: 86 µM

Structure (SMILES): Nc1nc2c(ncn2[C@@H]2O[C@H](COP(=O)(O)OP(=O)(O)NP(=O)(O)O)[C@@H](O)[C@H]2O)c(=O)[nH]1 [PHOSPHOAMINOPHOSPHONIC ACID GUANYLATE ESTER]
- Activity [16]: inactive
- Ki [17]: 27 µM
- Activity [18]: inactive

Second part, the molecule after the results:

- Activity [1]: Active
- Activity [2]: inactive
- Activity [3]: Active
- Activity [4]: Active
- Activity [5]: inactive
- Activity [6]: inactive
- inhibition [7]: Active
- inhibition [8]: Active
- Ki [9]: 3.3 µM
- inhibition [10]: Active
- Activity [11]: Active
- Activity [12]: Active
- inhibition [13]: Active
- inhibition [14]: Active
- inhibition [15]: inactive
Structure (SMILES): COc1ccccc1C(=O)/C=C1/C(=O)Nc2cccc(Cl)c21

- Activity [2]: inactive
- Ki [9]: 47 µM
- Activity [11]: Active
Structure (SMILES): O=C1Nc2cccc(Cl)c2/C1=C\C(=O)c1ccc(Cl)cc1

- Activity [19]: Active
- Ki [9]: 9.1 µM
Structure (SMILES): O=C(/C=C1/C(=O)N(c2ccccc2)c2cccc(Cl)c21)c1cccnc1
